Source: ChEMBL document CHEMBL1156002, “Synthesis, Raman, FT-IR, NMR spectroscopic characterization, antimicrobial activity, cytotoxicity and DNA binding of new mixed aza-oxo-thia macrocyclic compounds” (2009)
In brackets after ≈: the same amount, converted by molar mass. Activity calls are given as the source filed them. No cut-off for these calls is given here.

Columns and labels:
Calf thymus DNA = experiment: Binding affinity to calf thymus DNA assessed as change in electromagnetic spectrum at 500 uM by UV-vis spectroscopy; format: nucleic-acid assay; details: Bos taurus
Outline: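 CT-DNA was prepared in ddH₂O and judged protein-free by an A260/A280 ratio of 1.8:1. UV–visible absorption spectra of the DNA solution were recorded without ligand and with increasing ligand amounts.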

Proteus vulgaris = experiment: Antibacterial activity against Proteus vulgaris ATCC 8427 after 24 hrs by broth micro dilution method; format: functional; details: ATCC 8427, 24 h
[1] = Cytotoxicity against human 23132/87 cells assessed as cell viability at 10 uM after 48 hrs by MTT assay; format: functional; details: 23132-87, 48 h, read-out: Activity
Outline: (§1)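 Cells were seeded at 3.10³–5.10³ per well in RPMI 1640 with 10% FBS, 4 mM L-glutamine and penicillin/streptomycin, then held 24 h at 37 °C under 5% CO₂. Ligands (DMSO, final 0.5% v/v) were added at 0.1–100 for 24 or 48 h. MTT was added for 4 h and dissolved in 50% DMF/5% SDS. A570 was read, and cytotoxicity was calculated as 100×(OD treated/OD untreated).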

Debaryomyces hansenii = experiment: Antifungal activity against Debaryomyces hansenii DSM 70238 after 24 hrs by broth micro dilution method; format: functional; details: DSM 70238, 24 h
Outline: (§2)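 Broth microdilution was run in cation-adjusted Mueller Hinton Broth. Compounds were dissolved in DMSO at 2 mg mL^-1 and serially diluted two-fold. Yeast precultures were grown in Malt Extract Broth for 48 h. The final inoculum was about 10⁶ cfu mL^-1, and plates were incubated at 37 °C for 24 h. The MIC was read from this series.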

Escherichia coli = experiment: Antibacterial activity against Escherichia coli ATCC 11230 after 24 hrs by agar disk diffusion assay; format: functional
Outline: (§3)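 Disk diffusion with sterile 6 mm discs loaded with DMSO solutions of the test agents and placed on inoculated agar. Bacteria were pre-grown in Nutrient Broth at 30 °C for 24 h, and plates were incubated at 35 °C for 24 h. Each plate carried a reference antibiotic disc matched to the organism, and a DMSO-only solvent control was run.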

Rhodotorula mucilaginosa [2] = experiment: Antifungal activity against Rhodotorula rubra DSM 70403 after 24 hrs by broth micro dilution method; format: functional; details: DSM 70403, 24 h; outline: as §2
[3] = Cytotoxicity against human 23132/87 cells assessed as cell viability at 0.1 uM after 48 hrs by MTT assay; format: functional; details: 23132-87, 48 h, read-out: Activity; outline: as §1
23132-87 [4] = experiment: Induction of apoptosis in human 23132/87 cells assessed as change in nuclear appearance at 100 uM after 24 hrs by hoechst nuclear staining; format: functional, cell-based
Outline: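 Cells grown in 6-well plates were treated for 24 h, washed three times in PBS and fixed in ice-cold methanol for 10 min. They were stained with Hoechst 33258 for 5 min, destained in double-distilled water for 5 min and examined by fluorescence microscopy. Untreated and DMSO-treated cells served as controls.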

23132-87 [5] = experiment: Induction of apoptosis in human 23132/87 cells assessed as DNA fragmentation at 100 uM after 24 hrs by DNA fragmentation assay; format: functional, cell-based
Outline: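 10 × 10⁴ cells were seeded in 6-well plates and treated with ligand for 24 h. Cells were then collected and washed in PBS, and DNA was extracted with a kit. Extracts were run on 1.5% agarose alongside a 100 bp marker, an untreated control and DMSO-treated controls, and ladders were visualized under UV.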

[6] = system: Mycolicibacterium smegmatis; experiment: Antibacterial activity against Mycobacterium smegmatis CCM 2067 after 24 hrs by broth micro dilution method; format: functional; details: CCM 2067, 24 h
Rhodotorula mucilaginosa [7] = experiment: Antifungal activity against Rhodotorula rubra DSM 70403 after 72 hrs by agar disk diffusion assay; format: functional
Outline: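 Sterile 6 mm paper discs were loaded with ligand solution freshly prepared in DMSO and placed on inoculated agar. The inoculum came from broth cultures: bacteria in Nutrient Broth at 30 °C for 24 h, yeasts in Malt Extract Broth for 48 h. Plates were incubated at 35 °C for 24 h (bacteria) or 25 °C for 72 h (yeasts). A DMSO solvent control and a reference antibiotic disc were included on each plate.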

Listeria monocytogenes = experiment: Antibacterial activity against Listeria monocytogenes ATCC 15313 after 24 hrs by agar disk diffusion assay; format: functional; outline: as §3
[8] = Cytotoxicity against human 23132/87 cells assessed as cell viability at 1 uM after 48 hrs by MTT assay; format: functional; details: 23132-87, 48 h, read-out: Activity; outline: as §1

SMILES	Activity (Calf thymus DNA)	MIC (Proteus vulgaris)	viability at 10 µM [1]	MIC (Debaryomyces hansenii)	inhibition zone (IZ) (Escherichia coli)	MIC (Rhodotorula mucilaginosa [2])	viability at 0.1 µM [3]	Activity (23132-87 [4])	Activity (23132-87 [5])	MIC [6]	inhibition zone (IZ) (Rhodotorula mucilaginosa [7])	inhibition zone (IZ) (Listeria monocytogenes)	viability at 1 µM [8]
O=C1CCSSCCC(=O)Nc2nc(nc(-c3ccccc3)n2)NC(=O)CCSSCCC(=O)Nc2nc(nc(-c3ccccc3)n2)N1	inactive	12.5 mg/L (≈ 17.3 µM)	> 86%	1.56 mg/L (≈ 2.16 µM)	10 mm	3.12 mg/L (≈ 4.32 µM)	> 86%	inactive	inactive	25 mg/L (≈ 34.6 µM)	21 mm	10 mm	> 86%
O=C1CSSCC(=O)Nc2nc(nc(-c3ccccc3)n2)NC(=O)CSSCC(=O)Nc2nc(nc(-c3ccccc3)n2)N1	inactive	25 mg/L (≈ 37.5 µM)	> 86%	1.56 mg/L (≈ 2.34 µM)	10 mm	3.12 mg/L (≈ 4.69 µM)	> 86%	inactive	inactive	25 mg/L (≈ 37.5 µM)	18 mm	10 mm	> 86%
O=C1CSCC(=O)Nc2nc(nc(-c3ccccc3)n2)NC(=O)CSCC(=O)Nc2nc(nc(-c3ccccc3)n2)N1	inactive	12.5 mg/L (≈ 20.7 µM)	> 86%	3.12 mg/L (≈ 5.19 µM)	10 mm	6.25 mg/L (≈ 10.4 µM)	> 86%	inactive	inactive	25 mg/L (≈ 41.5 µM)	17 mm	10 mm	> 86%
O=C1CCSCCC(=O)Nc2nc(nc(-c3ccccc3)n2)NC(=O)CCSCCC(=O)Nc2nc(nc(-c3ccccc3)n2)N1	inactive	25 mg/L (≈ 37.9 µM)	> 86%	3.12 mg/L (≈ 4.74 µM)	10 mm	6.25 mg/L (≈ 9.49 µM)	> 86%	inactive	inactive	50 mg/L (≈ 75.9 µM)	16 mm	10 mm	> 86%
